Data from PubChem BioAssay.
The source made the active and inactive calls.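 Rule for the calls, unless noted: active = a full or partial loss of lipid-probe fluorescence in the fish gall bladder, intestine or both, judged by eye; inactive = no fluorescence loss, or compound toxic to the fish.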

How the values were obtained:
[1] = inhibitors of TNFa-induced NFkB p65 translocation, primary screen, imaging, HUVEC, MLSMR starter and 10KST1 sets (AID 438;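 active = inhibition above 20% together with a positive visual image hit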;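 note: compound added about 3h40 before a 20 min TNFalpha stimulation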;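 for inhibition: signal is the nuclear over cytoplasmic p65 intensity ratio per well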); conditions: HUVEC TNFa-induced p65 nuclear translocation; cell count: measured here: nuclei count (cytotoxicity indicator), at 2.08 µM; inhibition: at 2 µM, stronger effect = higher value, 0% TNFa-plus-vehicle, 100% no-TNFa wells
[2] = endothelial E-selectin expression blockers – imaging, HUVEC, immunofluorescence, MLSMR starter and 10KST1 sets, primary screen (AID 487;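 active = visually confirmed hit in the image check and inhibition above 20%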;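 for inhibition: signal is fraction of cell area covered by stained E-selectin grains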;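 for nuclei count: 100% = median nuclei count of all wells on the same plate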); conditions: HUVEC TNFalpha-induced E-selectin immunofluorescence imaging, at 2 µM; inhibition: stronger effect = higher value; nuclei count: measured here: cell number, toxicity
[3] = Primary imaging screen for DUSP6 inhibitors that restore phospho-Erk in transfected HeLa cells, chemical complementation (AID 609;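 active = compounds giving at least 50% inhibition in the cell-based MKP-3 phosphatase rescue imaging test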;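 for inhibition: phospho-Erk level distribution per well compared with pooled transfected vehicle control wells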); conditions: HeLa MKP-3 transfected, phospho-Erk imaging KS statistic, at 10 µM, cells stimulated with TPA for 15 min
[4] = biological target: Dual specificity protein phosphatase 6 (Homo sapiens) (UniProt Q16828); assay: as above; conditions: HeLa MKP-3 transfected, phospho-Erk imaging KS statistic; at 10 µM; stronger effect = higher value; cells stimulated with TPA for 15 min
Dual specificity protein phosphatase 6 (Homo sapiens), sequence (Q16828 whole entry, looked up): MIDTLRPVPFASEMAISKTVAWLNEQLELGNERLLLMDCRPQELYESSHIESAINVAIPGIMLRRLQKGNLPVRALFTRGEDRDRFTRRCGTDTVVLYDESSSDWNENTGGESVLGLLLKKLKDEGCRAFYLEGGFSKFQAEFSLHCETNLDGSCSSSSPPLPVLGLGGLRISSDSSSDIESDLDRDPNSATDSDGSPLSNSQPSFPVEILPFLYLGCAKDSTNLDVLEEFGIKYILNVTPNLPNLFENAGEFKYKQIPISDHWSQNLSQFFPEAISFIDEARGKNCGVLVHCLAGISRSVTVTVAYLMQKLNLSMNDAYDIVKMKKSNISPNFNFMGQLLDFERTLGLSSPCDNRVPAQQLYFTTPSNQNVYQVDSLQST

[5] = biological target: Voltage-gated potassium channel subunit beta-2 (Rattus norvegicus) (UniProt P62483); assay: inhibitors of rat Kvbeta2 reductase activity – biochemical, NADPH fluorescence, primary screen (AID 622;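 active = fluorescence slope higher than the sample average by over 3 SD, cut at about -0.22 in these data, passing the limit was not always enough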;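 note: slope of raw intensity against log time taken from 70 to 1610 s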); conditions: recombinant KvBeta, 4-cyanobenzaldehyde reduction, at 10 µM, stronger effect = higher value
Voltage-gated potassium channel subunit beta-2 (Rattus norvegicus), sequence (P62483 whole entry, looked up): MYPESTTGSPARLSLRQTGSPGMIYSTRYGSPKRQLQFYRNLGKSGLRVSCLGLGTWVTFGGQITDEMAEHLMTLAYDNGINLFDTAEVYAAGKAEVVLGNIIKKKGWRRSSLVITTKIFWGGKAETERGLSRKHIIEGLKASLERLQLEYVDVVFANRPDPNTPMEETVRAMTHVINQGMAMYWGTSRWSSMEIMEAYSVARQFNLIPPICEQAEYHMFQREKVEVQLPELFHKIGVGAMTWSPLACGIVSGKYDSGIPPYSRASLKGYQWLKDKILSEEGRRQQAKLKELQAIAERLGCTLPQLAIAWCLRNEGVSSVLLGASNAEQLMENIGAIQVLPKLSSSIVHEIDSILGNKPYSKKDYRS

[6] = biological target: Voltage-gated potassium channel subunit beta-2 (Rattus norvegicus) (UniProt P62483); assay: enhancers of rat Kvbeta2 NADPH turnover – biochemical, NADPH fluorescence, primary screen (AID 623;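 active = NADPH fluorescence slope more negative than the mean of all samples by about 3 SD, 99.7% confidence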;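 note: fluorescence intensity change per second fitted from 20 to 320 s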); conditions: Recombinant KvBeta, NADPH fluorescence decrease slope, 10 min; at 10 µM; stronger effect = lower value
[7] = biological target: Muscarinic acetylcholine receptor M4 (Homo sapiens) (UniProt P08173); assay: M4-linked GIRK flux change, two-sided – cell-based, HEK293 M4/GIRK, thallium flux, BTC-AM, M4 allosteric agonist project, primary screen (AID 625;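 active = fluorescence slope after compound addition differing from the mean of all tested samples at 99.7% confidence, mostly higher but some lower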;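 note: thallium influx through GIRK channels coupled to M4 in HEK293 cells with BTC-AM dye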); conditions: at 10 µM, actives lie on both sides
Muscarinic acetylcholine receptor M4 (Homo sapiens), sequence (P08173 whole entry, looked up): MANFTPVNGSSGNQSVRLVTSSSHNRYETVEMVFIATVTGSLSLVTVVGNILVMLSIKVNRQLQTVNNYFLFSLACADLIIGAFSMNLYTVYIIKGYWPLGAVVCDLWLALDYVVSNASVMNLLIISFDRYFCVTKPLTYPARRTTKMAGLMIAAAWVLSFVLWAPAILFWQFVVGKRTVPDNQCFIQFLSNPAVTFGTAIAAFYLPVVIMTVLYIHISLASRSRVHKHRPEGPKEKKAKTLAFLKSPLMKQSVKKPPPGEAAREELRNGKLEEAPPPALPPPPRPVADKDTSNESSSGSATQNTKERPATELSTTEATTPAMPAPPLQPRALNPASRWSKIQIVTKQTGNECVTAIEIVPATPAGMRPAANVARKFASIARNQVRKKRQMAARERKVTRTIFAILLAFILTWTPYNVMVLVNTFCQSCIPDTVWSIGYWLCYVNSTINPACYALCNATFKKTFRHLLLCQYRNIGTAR
In short: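 assay system = HEK293 cells with M4 receptor and GIRK channels | medium = pH 7.3 thallium assay buffer | doses = 10 µM final, single point | timing = cells overnight at 37 °C, BTC-AM loading 1 h, reads 2 min total | signal = BTC-AM fluorescence, 1 Hz kinetic reads | read-out = post-addition slope, 15–24 s, of baseline-normalized fluorescence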

[8] = inhibitors of larval lipid processing in zebrafish, primary screen, whole organism, PED6 fluorescence, gall bladder and intestine (AID 686); conditions: Zebrafish larvae PED6 lipid processing, fluorescence scoring; screened at 20 µM (by protocol);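 note: larvae 5 to 7 days old with five fish per well; signal comes from phospholipase A2 cleavage of quenched PED6 carried via bile; overnight exposure to compound and PED6 before scoring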
In short: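 Also added: quenched phospholipase substrate PED6, 100 nM final, ingested by larvae; System: zebrafish larvae, 5-7 d; Quantity: 5 larvae per well; Compound: 20 µM single dose; Schedule: overnight compound and PED6 incubation; Read-out: visual per-well fluorescence inhibition score; Measured by: By-eye fluorescence microscopy; Medium: E3.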

[9] = loss of swimming-algae plug formation – whole organism, Chlamydomonas reinhardtii, WT vs cilia-less mutant, absorbance, 96-well, primary screen (AID 463189;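 active = inhibition at or above 50% relative to wild type and mutant plate controls; inactive = inhibition below 50%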;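 note: 0% = wild type cc124 cells in DMSO and 100% = ciliumless bld1 mutant cells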); conditions: Chlamydomonas reinhardtii gravitaxis, OD600 absorbance, 2 days; at 10 µM; stronger effect = higher value
[10] = measured here: cell density z-score
[11] = measured here: nuclear c-Myc green intensity z-score
[12] = measured here: nuclear pErk red intensity z-score, stronger effect = higher value

| SMILES | cell count [1] | inhibition [1] | inhibition [2] | nuclei count [2] [%] | z-score [3, 10] | z-score [3, 11] | z-score [3, 12] | inhibition [4] | fluorescence slope [5] | NADPH fluorescence slope [6] | fluorescence slope [7] | outcome [8] | inhibition [9] |
| --- | --- | --- | --- | --- | --- | --- | --- | --- | --- | --- | --- | --- | --- |
| O=C(O)C(O)c1ccco1 (centres undefined) | 365 | -6.1% (inactive) | -95% (inactive) | 150 | 0.761 | 0.00341 | -0.65 | -4.59% (inactive) | -0.43 (inactive) | -9.9e-05 (inactive) | 0.00449 (inactive) | inactive | -5.52% (inactive) |
| CCC(=O)Nc1cccc(-c2nnc(SCC(=O)NCc3ccco3)n2C)c1 | 615 | -0.2% (inactive) | 47.2% (inactive) | 92.3 | 1.47 | -0.507 | -1.13 | 18.4% (inactive) | -0.51 (inactive) | -4e-05 (inactive) | 0.00589 (inactive) | inactive | -16.4% (inactive) |
| Cc1cc(C)n(-c2c(F)c(F)c(CN3CCCCC3)c(F)c2F)n1 | 557 | 6.8% (inactive) | 29.4% (inactive) | 107 | -0.661 | 0.711 | -1.05 | 17.8% (inactive) | -0.349 (inactive) | 1.9e-06 (inactive) | 0.00483 (inactive) | inactive | 26% (inactive) |
| COC(=O)CSCC(=O)Nc1cc2c(cc1C(C)=O)OCO2 | 333 | -6.3% (inactive) | -95.3% (inactive) | 76.4 | 0.0556 | -1.11 | 1.67 | -4.78% (inactive) | -0.452 (inactive) | 1.5e-05 (inactive) | 0.00475 (inactive) | inactive | 22.6% (inactive) |
| N#Cc1nc(-c2cccs2)oc1NCc1ccccc1 | 712 | 0.5% (inactive) | -23.3% (inactive) | 148 | 0.919 | 1.11 | 0.281 | -7.67% (inactive) | -0.329 (inactive) | -2.5e-05 (inactive) | 0.00659 (inactive) | inactive | 7.94% (inactive) |
| CCCCCCOc1ccc(C(=O)n2cnc(N)n2)cc1 | 664 | -4.5% (inactive) | -26.7% (inactive) | 174 | 0.344 | 0.534 | -0.706 | -5.95% (inactive) | -0.508 (inactive) | -7.5e-05 (inactive) | 0.00638 (inactive) | inactive | 0.29% (inactive) |
| CS(=O)(=O)c1ccc2nc(NC(NC(=O)c3ccco3)(C(F)(F)F)C(F)(F)F)sc2c1 | 376 | -6.2% (inactive) | 9.6% (inactive) | 162 | -0.876 | 1.31 | 0.831 | 3.42% (inactive) | -0.451 (inactive) | -8.9e-05 (inactive) | 0.00497 (inactive) | inactive | 2.54% (inactive) |
| Cc1nc(N2CCN(C(=O)c3ccc(Cl)cc3)CC2)c(C#N)c2c1COC(C)(C)C2 | 522 | 8.1% (inactive) | 7% (inactive) | 95.8 | -0.225 | -0.286 | 0.404 | 1.98% (inactive) | -0.335 (inactive) | -2.3e-05 (inactive) | 0.00518 (inactive) | inactive | 129% (active) |
| CC(C)OC(=O)CCNc1n[nH]c(=O)[nH]c1=O | 635 | -4.3% (inactive) | -4.4% (inactive) | 119 | 0.648 | 0.239 | 0.621 | -4.27% (inactive) | -0.499 (inactive) | -0.000105 (inactive) | 0.00594 (inactive) | inactive | -8.46% (inactive) |
| C=CCOc1ccc(/C(O)=C2/C(=O)C(=O)N(CCCN3CCOCC3)C2c2ccccc2)cc1 (centres undefined) | 400 | -4.5% (inactive) | -152% (inactive) | 142 | 0.832 | -1.64 | 0.377 | 7.73% (inactive) | -0.44 (inactive) | -0.000122 (inactive) | 0.00439 (inactive) | inactive | 3.35% (inactive) |
| CCOC(=O)c1[nH]c2ccc(OC)cc2c1NC(=O)CCN1CCCC(C)C1 (centres undefined) | 521 | -0.1% (inactive) | 9.9% (inactive) | 100 | -0.422 | -0.411 | -1.15 | 11.4% (inactive) | -0.351 (inactive) | -1.8e-05 (inactive) | 0.00513 (inactive) | inactive | 28.8% (inactive) |
| Cc1cc(C)c(S(=O)(=O)O)c(C)n1 | 533 | -13.8% (inactive) | 6.7% (inactive) | 203 | -0.302 | 0.575 | 0.985 | -5.95% (inactive) | -0.393 (inactive) | -4.7e-05 (inactive) | 0.00523 (inactive) | inactive | -7.08% (inactive) |
| CCOc1ccc(N2C(=O)CC(N)C2=O)cc1 (centres undefined) | 726 | 11.3% (inactive) | 33.5% (inactive) | 123 | -0.139 | 1.28 | 0.161 | -13.3% (inactive) | -0.462 (inactive) | -5.8e-05 (inactive) | 0.00592 (inactive) | inactive | 19.4% (inactive) |
